# Calls of active or inactive are those of the source. The rule behind the calls is not given here.
# How the values were obtained:
# [1] = Solubility in 2% DMSO containing 50 mM potassium phosphate buffer solution pH 7.4 at 10 uM by dynamic light scattering method; details: pH 7.4, 10 µM
# [2] = target: T1, Tubulin (Sus scrofa) (UniProt P02554+P02550); experiment: Displacement of [3H]-paclitaxel from biotinylated porcine tubulin after 25 mins by competitive binding assay; assay type: protein assay
# Method in brief: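 Biotinylated porcine tubulin precoupled to SPA beads for 30 min at 4 °C, then 0.05 μM [3H]-paclitaxel and test compound added in G-PEM with 1 mM GTP, 3% DMSO, duplicate wells, 25 min at rt. Nonspecific binding taken with 1000-fold unlabeled excess. IC50 from seven-point semilog curves, four-parameter fit.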
# [3] = test system: FaDu; experiment: Cytotoxicity against human FADU multicellular tumor spheroid assessed as induction of spheroid disruption incubated for 7 days by light microscopy; assay type: functional, cell-based; details: for EC50: 168 h
# Method in brief: (§1)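 Monocultured FaDu spheroids dosed over a concentration range and imaged at 0, 2, 4 and 7 days post-dosing. Volume followed over time, fragmentation scored at the 7-day end point, and EC50 for disruption derived from 7-day dose–response plots. Two independent experiments, mean ± SEM.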
# [4] = test system: FaDu; experiment: Cytotoxicity against human FADU multicellular tumor spheroid assessed as dispersion of cells from the spheroid at 0.25 uM incubated for 2 to 7 days by light microscopy; assay type: functional, cell-based; method in brief: as §1
# [5] = test system: FaDu; experiment: Cytotoxicity against human FADU cells assessed as reduction in cell viability after 72 hrs by MTT assay; assay type: functional; details: read-out: LC50 (the source's name)
# [6] = Aqueous solubility of the compound by UV-HPLC
# [7] = target: T2, Tubulin (Sus scrofa, UniProt P02554+P02550); experiment: (§2) Displacement of [3H]-colchicine from biotinylated porcine tubulin after 2 hrs by competitive binding assay; assay type: protein assay
# Method in brief: (§3)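 Biotinylated porcine tubulin (750 ng/well) with 0.1 μM [3H]-colchicine and test compound in G-PEM with 1 mM GTP, 3% DMSO, duplicate wells, 2 h at 37 °C. Streptavidin SPA beads then added for 45 min at 37 °C. Nonspecific binding taken with 1000-fold unlabeled excess. IC50 from seven-point semilog curves, four-parameter fit.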
# [8] = test system: SCC-4; experiment: Cytotoxicity against human SCC4 cells assessed as reduction in cell viability after 72 hrs by MTT assay; assay type: functional, cell-based
# Method in brief: (§4)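 Cells plated at an appropriate density and left 24 h to attach, then dosed in triplicate with compound diluted from 10 mM DMSO stocks into full growth medium (added at 2× final concentration). After 72 h, cells PBS-washed and given MTT (0.5 mg/mL in PBS) for 45−60 min. Formazan dissolved in 0.1 M HCl/2-propanol, A570 read (650 nm reference). Viability normalised to DMSO control; LC50 by nonlinear regression.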
# [9] = test system: FaDu; experiment: Cytotoxicity against human FADU multicellular tumor spheroid assessed as effect on normal spheroid growth at 0.25 uM incubated for 2 to 3 days by light microscopy; assay type: cell-based; method in brief: as §1
# [10] = test system: MES-SA/Dx5; experiment: Cytotoxicity against multidrug resistant human MES-SA/Dx5 cells assessed as reduction in cell viability after 72 hrs by MTT assay; assay type: functional, cell-based; method in brief: as §4
# [11] = Metabolic stability in CD-1 mouse liver microsomes assessed as half life at 1 uM preincubated for 5 mins before addition of NADPH by LC-MS/MS method; assay type: ADME
# [12] = target: T1, Tubulin (Sus scrofa); experiment: Displacement of [3H]-vinblastine from biotinylated porcine tubulin after 15 mins by competitive binding assay; assay type: protein assay
# Method in brief: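 Biotinylated porcine tubulin, 0.2 μM [3H]-vinblastine, SPA beads and test compound combined together in G-PEM with 1 mM GTP, 3% DMSO, duplicate wells, 15 min at rt before counting. Nonspecific binding taken with 1000-fold unlabeled excess. IC50 from seven-point semilog curves, four-parameter fit.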
# [13] = test system: SK-MEL-28; experiment: Cytotoxicity against human SK-MEL-28 cells assessed as reduction in cell viability after 72 hrs by MTT assay; assay type: functional, cell-based; method in brief: as §4
# [14] = test system: FaDu; experiment: Ratio of EC50 for human FADU multicellular tumor spheroid to LC50 for human FADU cells; assay type: functional
# Method in brief: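 FaDu spheroids were dosed over a range of concentrations, and spheroid volume was measured at the 7-day endpoint. EC50 for disruption came from dose–response plots, combining two independent experiments. This was compared with the 72 h monolayer MTT LC50 (triplicate wells, nonlinear regression, viability relative to DMSO).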
# [15] = Solubility in 2% DMSO containing 50 mM potassium phosphate buffer solution at pH 7.4 by dynamic light scattering method; details: 50 mM potassium phosphate buffer with 2% DMSO
# [16] = test system: FaDu; experiment: Induction of microtubule disruption in human FADU cells at 50 nM after 24 hrs by immunofluorescence staining method; assay type: functional, cell-based
# [17] = test system: SH-SY5Y; experiment: Cytotoxicity against human SH-SY5Y cells assessed as reduction in cell viability after 72 hrs by MTT assay; assay type: functional, cell-based; method in brief: as §4
# [18] = Apparent permeability from apical to basolateral side in human Caco2 cells at 10 uM at pH 7.4 after 60 mins by mass spectrometry; details: Caco-2, pH 7.4
# [19] = test system: MES-SA; experiment: Cytotoxicity against human MES-SA cells assessed as reduction in cell viability after 72 hrs by MTT assay; assay type: functional, cell-based; method in brief: as §4
# [20] = test system: FaDu; experiment: Induction of mitotic spindle defects in human FADU cells at 15 nM after 24 hrs by immunofluorescence staining method; assay type: functional, cell-based
# [21] = Efflux ratio of apparent permeability from basolateral to apical side over apical to basolateral side in human Caco2 cells; details: Caco-2
# [22] = target: T2, Tubulin; experiment: Inhibition of porcine brain tubulin polymerization assessed as reduction in GTP-induced microtubule assembly after 60 mins by OD340 method
# [23] = test system: FaDu; experiment: Induction of microtubule disruption in human FADU cells assessed as multipolarization of spindle at 50 nM after 24 hrs by immunofluorescence staining method; assay type: functional, cell-based
# [24] = Apparent permeability from apical to basolateral side in human Caco2 cells assessed as drug recovery at 10 uM at pH 7.4 after 60 mins by mass spectrometry; assay type: ADME, cell-based; details: Caco-2, pH 7.4, read-out: Drug recovery
# [25] = test system: FaDu; experiment: Cytotoxicity against human FADU multicellular tumor spheroid assessed as reduction of spheroid volume by light microscopy; assay type: functional, cell-based; method in brief: as §1
# [26] = test system: FaDu; experiment: Antitumor activity against human FADU cells xenografted in CD-1 mouse assessed as tumor volume recovery at 10 mg/kg, po qd for 10 days measured between 6 and 9 days; assay type: functional, organism-based
# Method in brief: (§5)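 FaDu xenografts established in mice, then test agent given by oral gavage once daily for 10 days; tumor volume followed against an untreated control group, with significance assessed at days 3, 6, 9, 13 and 15.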
# [27] = test system: FaDu; experiment: Selectivity index, ratio of EC50 for cell cycle arrest in human FADU cells to LC50 for cytotoxicity against human FADU cells; assay type: functional
# Method in brief: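 G2/M arrest EC50 came from a 24 h dose–response of propidium iodide flow cytometry in FaDu cells. It was compared with the LC50 from a 72 h MTT assay in FaDu cells (triplicate wells, A570, viability relative to DMSO, nonlinear regression).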
# [28] = test system: FaDu; experiment: Cell cycle arrest in human FADU cells assessed as accumulation at G2/M phase after 24 hrs by propidium iodide staining-based flow cytometry; assay type: functional
# Method in brief: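 FaDu cells seeded at 10^5/well, attached overnight, then exposed to compound in full growth medium at 37 °C for 24 h. Cells were trypsinized, fixed in ice-cold 70% ethanol, treated with RNase A (100 μg/mL), stained overnight in the dark with propidium iodide (50 μg/mL), and analysed by flow cytometry with at least 10000 events per sample.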
# [29] = test system: FaDu; experiment: Antitumor activity against human FADU cells xenografted in CD-1 mouse assessed as inhibition of tumor growth at 10 to 20 mg/kg, po qd for 10 days measured at 3 to 9 days; assay type: functional, organism-based; method in brief: as §5
# [30] = test system: FaDu; experiment: Induction of microtubule disruption in human FADU cells at 250 nM after 24 hrs by immunofluorescence staining method; assay type: functional, cell-based
# [31] = test system: FaDu; experiment: Cytotoxicity against human FADU multicellular tumor spheroid assessed as effect on normal spheroid growth at 1 uM incubated for 2 to 3 days by light microscop; assay type: cell-based
# Method in brief: (§6)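 FaDu monoculture spheroids were dosed once and imaged at 0, 2, 4 and 7 days after dosing. Fragmentation and growth were judged against untreated spheroids.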
# [32] = test system: FaDu; experiment: Cytotoxicity against human FADU multicellular tumor spheroid assessed as dispersion of cells from the spheroid at 1 uM incubated for 2 to 7 days by light microscopy; assay type: functional, cell-based; method in brief: as §6
# [33] = target: T1, Tubulin (Sus scrofa); experiment: as §2; assay type: protein assay; method in brief: as §3
# [34] = target: T1, Tubulin (Sus scrofa); experiment: Potency index, ratio of vincristine IC50 to docetaxel IC50 for displacement of [3H]-paclitaxel from biotinylated porcine tubulin; assay type: protein assay
Compound,solubility [1],Activity [2],EC50 [3] [nM],CC50 [5] [nM],solubility [6] [µM],IC50 [7] [µM],Activity [8],Activity [10],half-life at 1 µM [11] [min],Activity [12],Activity [13],Ratio [14],solubility kinetic [15] [µM],Activity [17],"Papp A→B at 1 h, 10 µM [18] [×10⁻⁶ cm/s]",Activity [19],efflux ratio [21],IC50 [22] [µM],other results
COCC(C)n1cc(C(=O)C(=O)Nc2ccc(OC)nc2)c2ccccc21 (stereo not given),soluble,inactive,39,12,10,0.16,Active,Active,16,inactive,Active,3,40,Active,33.6,Active,1.1,3.9,Activity [4]: Active; Activity [9]: Non-toxic; Activity [16]: Active; Activity [20]: Active
COc1ncc(NC(=O)C(=O)c2cn(C(C)C)c3ccccc23)cn1,,,,171,,,,,5,,,,,,39.8,,1,,
COCCn1cc(C(=O)C(=O)Nc2ccc(OC(C)C)nc2)c2ccccc21,soluble,inactive,113,55,,0.5,Active,Active,99,Active,Active,2,10,Active,15.2,Active,0.9,6.6,"Activity [23]: Active; Activity [3]: Dose-dependent effect; recovery at 1 h, 10 µM [24]: < 50%; Activity [25]: Dose-dependent effect; TGI [26]: inactive; Ratio [27]: 2; Activity [28]: Dose-dependent effect; EC50 [28]: 90 nM; TGI [29]: Active; Activity [30]: Active; Activity [31]: Non-toxic; Activity [32]: Active"
CC[C@]1(O)C[C@H]2CN(CCc3c([nH]c4ccccc34)[C@@](C(=O)OC)(c3cc4c(cc3OC)N(C=O)[C@H]3[C@@](O)(C(=O)OC)[C@H](OC(C)=O)[C@]5(CC)C=CCN6CC[C@]43[C@@H]65)C2)C1,,Active,,,,,,,,Active,,,,,,,,,Activity [33]: inactive; Ratio IC50 [34]: 2
COc1ccc(NC(=O)C(=O)c2cn(C(C)C)c3ccccc23)cn1,soluble,inactive,,85,10,1.6,,,5,Active,,,20,,19.8,,1.4,14.9,

# — ChEMBL document CHEMBL3745658, “An Orally Bioavailable, Indole-3-glyoxylamide Based Series of Tubulin Polymerization Inhibitors Showing Tumor Growth Inhibition in a Mouse Xenograft Model of Head and Neck Cancer” (J Med Chem, 2015)
